# Measurements as given in ChEMBL document CHEMBL1147789, “The search for novel TRPV1-antagonists: from carboxamides to benzimidazoles and indazolones” (Bioorg Med Chem Lett, 2006).
# Columns and labels:
# [1] = biological target: T1, Transient receptor potential cation channel subfamily V member 1 (Homo sapiens, UniProt Q8NER1); test: Antagonist activity against capsaicin-induced intracellular calcium ion increase in CHO cells expressing human TRPV1 in FLIPR assay; assay type: functional, cell-based
# T1 sequence (Q8NER1 whole entry): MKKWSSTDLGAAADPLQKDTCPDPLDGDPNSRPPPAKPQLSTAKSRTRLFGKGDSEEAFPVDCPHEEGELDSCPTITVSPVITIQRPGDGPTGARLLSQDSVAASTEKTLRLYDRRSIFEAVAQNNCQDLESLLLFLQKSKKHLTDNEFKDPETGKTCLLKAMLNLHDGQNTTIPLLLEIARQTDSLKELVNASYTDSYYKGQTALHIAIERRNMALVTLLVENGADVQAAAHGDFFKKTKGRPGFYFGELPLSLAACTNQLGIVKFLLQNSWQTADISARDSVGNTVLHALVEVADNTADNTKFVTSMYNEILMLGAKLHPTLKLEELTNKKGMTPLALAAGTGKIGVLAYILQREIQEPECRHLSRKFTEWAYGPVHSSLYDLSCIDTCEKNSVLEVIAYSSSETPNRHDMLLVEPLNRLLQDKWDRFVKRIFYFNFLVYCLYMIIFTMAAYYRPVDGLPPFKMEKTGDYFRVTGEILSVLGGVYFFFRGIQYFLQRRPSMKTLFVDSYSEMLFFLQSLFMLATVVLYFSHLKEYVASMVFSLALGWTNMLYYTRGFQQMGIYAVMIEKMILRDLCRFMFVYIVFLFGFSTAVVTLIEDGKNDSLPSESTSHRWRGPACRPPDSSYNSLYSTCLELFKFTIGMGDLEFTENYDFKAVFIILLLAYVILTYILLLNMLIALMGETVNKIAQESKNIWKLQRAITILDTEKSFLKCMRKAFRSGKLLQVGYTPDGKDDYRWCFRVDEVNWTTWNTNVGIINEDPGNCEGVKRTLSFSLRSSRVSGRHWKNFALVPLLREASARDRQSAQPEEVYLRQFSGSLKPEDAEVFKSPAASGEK
# [2] = biological target: T1, Transient receptor potential cation channel subfamily V member 1; test: Inhibition of acidic pH 5.5-stimulated current in CHO cells expressing human TRPV1 receptor at 100 nM by patch clamp; assay type: functional, cell-based
# [3] = AUC in hepatic portal vein of rat at 5 mg/kg, po; assay type: ADME, organism-based, Plasma; design: dose 5 mg/kg, route oral
# [4] = Systemic AUC in rat at 5 mg/kg, po; assay type: ADME, organism-based; design: dose 5 mg/kg, route oral; conditions: in vivo
# Summary of the method: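 Oral dose of 5 mpk; AUC taken from systemic blood levels.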
# [5] = biological target: T1, Transient receptor potential cation channel subfamily V member 1; test: Inhibition of acidic pH 5.5-stimulated current in CHO cells expressing human TRPV1 receptor by patch clamp; assay type: functional, cell-based
# [6] = Clearance in rat at 1 mg/kg, iv; assay type: ADME, organism-based; design: dose 1 mg/kg, route intravenous; conditions: in vivo
# [7] = biological target: T2, Transient receptor potential cation channel subfamily V member 1 (Rattus norvegicus, UniProt O35433); test: Activity at rat TRPV1 as inhibition of pH 5.5-induced currents in CHO cells
# T2 sequence (O35433 whole entry): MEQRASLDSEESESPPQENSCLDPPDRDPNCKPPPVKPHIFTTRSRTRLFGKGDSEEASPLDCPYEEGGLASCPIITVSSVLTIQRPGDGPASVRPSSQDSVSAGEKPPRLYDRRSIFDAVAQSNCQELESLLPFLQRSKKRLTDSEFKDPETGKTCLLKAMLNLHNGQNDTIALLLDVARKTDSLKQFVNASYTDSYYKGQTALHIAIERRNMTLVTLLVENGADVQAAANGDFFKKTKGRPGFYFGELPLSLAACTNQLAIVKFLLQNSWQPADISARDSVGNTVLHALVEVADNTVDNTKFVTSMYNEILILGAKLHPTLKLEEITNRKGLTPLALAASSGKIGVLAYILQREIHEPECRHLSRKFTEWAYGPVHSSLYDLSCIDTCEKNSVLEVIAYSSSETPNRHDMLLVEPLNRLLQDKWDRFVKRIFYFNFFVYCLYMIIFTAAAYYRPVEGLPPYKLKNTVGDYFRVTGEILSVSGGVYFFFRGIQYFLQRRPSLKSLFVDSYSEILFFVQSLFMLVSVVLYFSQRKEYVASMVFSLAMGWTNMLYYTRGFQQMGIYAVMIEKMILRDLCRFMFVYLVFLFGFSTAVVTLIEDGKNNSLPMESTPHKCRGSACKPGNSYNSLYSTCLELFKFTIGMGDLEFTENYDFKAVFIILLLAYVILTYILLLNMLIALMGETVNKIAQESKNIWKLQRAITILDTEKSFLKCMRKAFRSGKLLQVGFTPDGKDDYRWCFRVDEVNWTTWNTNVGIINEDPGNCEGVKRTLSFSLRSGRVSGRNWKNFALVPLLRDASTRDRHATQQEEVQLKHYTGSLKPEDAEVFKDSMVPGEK
# [8] = Volume of distribution in rat at 1 mg/kg, iv; assay type: ADME, organism-based; design: dose 1 mg/kg, route intravenous; conditions: in vivo, read-out: Vdss
# [9] = Half life in rat at 1 mg/kg, iv; assay type: ADME, organism-based; design: dose 1 mg/kg, route intravenous; conditions: in vivo
# [10] = biological target: Transient receptor potential cation channel subfamily V member 1 (Rattus norvegicus) (UniProt O35433); test: Decrease in carrageenan-induced thermal hyperalgesia in rat at 30 mg/kg, po; assay type: functional, organism-based; design: dose 30 mg/kg; scale not given: the % may be the effect or the level left
# Transient receptor potential cation channel subfamily V member 1 (Rattus norvegicus), sequence (O35433 whole entry): as above
# Summary of the method: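 Rats received 0.1 mL intraplantar carrageenan, or saline for the uninflamed group, in the right hind limb. Two hours later they were dosed orally at 30 mpk. After 1 h, thermal withdrawal was retested three times on each hind paw (Hargreaves). Saline response was set as 0% hyperalgesia and carrageenan response as 100%.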
# [11] = biological target: T2, Transient receptor potential cation channel subfamily V member 1; test: Activity against capsaicin-induced […] in CHO cells expressing rat TRPV1 assessed by patch clamp; assay type: functional, cell-based
# Summary of the method: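 Whole-cell patch clamp on cells expressing rat TRPV1, stimulated with 500 nM capsaicin; IC50 for inhibition of the evoked response.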
Compound,IC50 [1] [nM],also measured
CC(C)(C)c1ccc(C(=O)Nc2ccc(-c3ncccc3C(F)(F)F)cc2)cc1,470,
O=c1c2cc(-c3ncccc3C(F)(F)F)ccc2[nH]n1-c1ccc(C(F)(F)F)cc1,370,
COc1ccccc1-c1ccc2c(=O)n(-c3ccc(C(F)(F)F)cc3)[nH]c2c1,170,
FC(F)(F)c1ccc(-c2nc3cc(-c4ncccc4C(F)(F)F)ccc3[nH]2)cc1,22,inhibition [2]: 95%; AUC [3]: 1.48 µM·h; AUC [4]: 1.25 µM·h
Cc1cccnc1-c1ccc(NC(=O)c2ccc(C(F)(F)F)cc2)cc1,160,
Cc1cccnc1-c1ccc2c(=O)n(-c3ccc(C(F)(F)F)cc3)[nH]c2c1,180,
CC(C)(C)c1ccc(-c2nc3cc(-c4ncccc4C(F)(F)F)ccc3[nH]2)cc1,224,
O=C(Nc1ccc(-c2ccccn2)cc1)c1ccc(C(F)(F)F)cc1,1500,
Fc1ccc(-c2nc3cc(-c4ncccc4C(F)(F)F)ccc3[nH]2)cc1,320,
O=C(Nc1ccc(-c2ncccc2C(F)(F)F)cc1)c1ccc(C(F)(F)F)cc1,24,IC50 [5]: 33 nM; AUC [3]: 0.08 µM·h; AUC [4]: 0.04 µM·h
Oc1c2c(nn1-c1ccc(C(F)(F)F)cc1)NC(c1ncccc1C(F)(F)F)CC2 (stereo not drawn),290,
O=C(Nc1ccc(-c2ncccc2C(F)(F)F)cc1)c1ccccc1,2400,
O=c1c2ccccc2[nH]n1-c1ccc(C(F)(F)F)cc1,340,
Cc1ccc(C(=O)Nc2ccc(-c3ncccc3C(F)(F)F)cc2)cc1,1100,
Cc1cccnc1-c1ccc(NC(=O)c2cccc(C(F)(F)F)c2)cc1,640,
Cc1cccnc1-c1ccc2c(=O)n(-c3ccc(C(F)(F)F)cc3)[nH]c2n1,270,
O=c1c2ccc(-c3ncccc3C(F)(F)F)cc2[nH]n1-c1ccc(C(F)(F)F)cc1,35,clearance [6]: 8 mL/min/kg; IC50 [7]: 65 nM; Vd [8]: 2 L/kg; half-life [9]: 3.6 h; Activity [10]: 50%; IC50 [5]: 4 nM; IC50 [11]: 220 nM; AUC [3]: 6.2 µM·h; AUC [4]: 3 µM·h
Cc1ccc(-c2nc3cc(-c4ncccc4C(F)(F)F)ccc3[nH]2)cc1,170,
